Hits are enriched below; roughly 4.4% of the tested compounds scored in any of these assays.
m5-HT2A agonist: mouse HTR2A agonism via beta-arrestin recruitment; actives 0.66% (n = 360,000); CHO-K1 mHTR2A beta-arrestin complementation, luminescence; percent of 30 µM serotonin response; AID 624169; activation, % at 7.6 µM;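 active means activation above a run cutoff, the mean activation of all tested compounds plus 3 SD, cut at about 14% in these data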;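 further: 0% = plate median of compound wells and 100% = 30 µM serotonin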
Tb MetRS inh: blocks T. brucei methionyl-tRNA synthetase activity | AID 624268 | purified T. brucei MetRS, ATP depletion, Kinase-Glo luminescence | actives 0.4% (n = 360,000) | inhibition, % at 11.9 µM;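 active means inhibition above a per-plate cutoff of the control wells' mean inhibition plus 3 SD, cut at about 5.5% in these data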;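 further: 0% = DMSO wells median and 100% = median of wells with control inhibitor compound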
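technique = Kinase-Glo luminescence, ATP depletion format | system = purified MetRS (methionyl-tRNA synthetase) enzyme from Trypanosoma brucei | timing = 15 min preincubation, 2 h reaction, all 25 °C | evaluation = percent inhibition versus plate control medians | dosing = single dose, 11.9 µM final nominal, 0.9% final DMSO | also added = substrates ATP, L-methionine and bulk Escherichia coli tRNA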
AI-2 QS modul: modulators of Vibrio harveyi AI-2 quorum sensing system; Vibrio harveyi JMH597 AI-2 luminescence/OD600 ratio, 9 h; hits give low values; strain lacks LuxN and CqsS sensors; 0 = neutral-control median; activity change, % at 7.5 µM; actives 0.4% (n = 300,000); in the data active means activity change below about -75%, passing the limit was not always enough;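 further: luminescence divided by OD600 gain over 9 h not by final OD600 alone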
AHR act: activates the human aryl hydrocarbon receptor. P35869. AHR-responsive luciferase reporter cells, luminescence. activation, % at 5 µM. actives 2.5% (n = 320,000). AID 2796; in the data active means activation above about 47%;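 further: 0% = vehicle wells and 100% = reference agonist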
bovine MsrA act: bovine methionine sulfoxide reductase A activation. purified bovine MsrA, absorbance read-out. activation, % at 10.6 µM. actives 0.3% (n = 360,000); in the data active means activation above about 7.5%;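 further: 0% = vehicle and 100% = reference activator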
MsrA inh: bovine MsrA inhibition; purified bovine MsrA, absorbance read-out; inhibition, % at 15.5 µM; actives 0.75% (n = 360,000); in the data active means inhibition above about 4.5%;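 further: 0% = vehicle wells with enzyme and 100% = reference inhibitor wells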
* hit, by the source's call; u = inconclusive; x = no result given.

SMILES | m5-HT2A agonist | Tb MetRS inh | AI-2 QS modul | AHR act | bovine MsrA act | MsrA inh
S=c1[nH]nc(-c2ccc(Cl)cc2)n1/N=C/c1cccs1 | 1 | -1 | 4 | 75* | 4 | 0
COc1ccc2c(c1OC)C(=O)N(c1ccccn1)C2 | -3 | 0 | 6 | 52* | -1 | 0
COC(=O)c1c(NC(=O)c2ccc([N+](=O)[O-])o2)sc2c1CCN(C(C)C)C2 | -2 | -1 | -90* | 4 | -3 | 1
CCOc1ccc(NC(=O)CN(C)CC(=O)Nc2cc(Cl)ccc2C#N)cc1OCC | 0 | 0 | 12 | 55* | -8 | 2
CCC(C)(C)NC(=O)CN(C(=O)c1csnn1)c1cccc2c1CCCC2 | 2 | -1 | 26 | 14 | -6 | 1
COc1cccc(N=c2oc3ccc(OC)cc3cc2-c2nc3ccccc3[nH]2)c1 | 1 | 0 | -3 | 53* | -1 | 2
COC(=O)c1c(NC(=O)Cc2ccccc2)sc2c1CCN(C(C)C)C2 | 3 | -1 | 24 | 0 | -4 | 0
Cc1cc(C(C)(C)C)cc(C)c1CCNC(=O)c1ccc[n+]([O-])c1 | 9 | 0 | x | 1 | -5 | 0
Cc1cc(C(=O)COc2cc(F)ccc2[N+](=O)[O-])c(C)n1C1CC1 | 0 | -1 | 18 | 76* | -4 | 1
COc1cccc(C(C)(O)c2nc(-c3cccc(NC(C)=O)c3)cs2)c1 (centres undefined) | -1 | 0 | x | x | -1 | -1
COC(=O)[C@]12C[C@H](CC(=O)N3CCOCC3)C(=O)N(Cc3ccc4c(c3)OCO4)C1=C[C@H](COCc1ccccc1)O[C@@H]2C | x | x | x | x | x | 1
Cc1ccccc1C(=O)Oc1ccccc1N1C(=O)C2CC=CCC2C1=O (centres undefined) | -1 | 0 | 13 | 75* | -2 | 0
COC(=O)[C@]12C[C@H](CC(=O)N3CCC(c4ccccc4)CC3)C(=O)N(CCC3=CCCCC3)C1=C[C@H](COCc1ccccc1)O[C@@H]2C | x | x | x | x | x | 0
Cc1ccc(C2=N/C(=C\c3c(C)nn(-c4ccccc4)c3N3CCCC3)C(=O)O2)cc1 | -1 | -1 | 35 | 1 | -2 | -1
CCOc1nc(N=C(N)N)nc2c(C)cccc12 | -2 | -1 | 38 | 49* | 0 | 1
Cc1ccc(-c2cc(-c3ccc4c(c3)OCO4)c(C#N)c(N)n2)o1 | 0 | 0 | 39 | 75* | -3 | 0
Cc1cc(C)cc(OCc2nc3ncc(Br)cc3[nH]2)c1 | -3 | 0 | 25 | 69* | -2 | 1
CCn1c(SCC(=O)Nc2ccc(C(C)=O)cc2)nc2c([nH]c3ccccc32)c1=O | -2 | 0 | 7 | 31 | -4 | 0
CCOc1ccc(Br)cc1C(=O)N/N=C/c1c[nH]c2ccccc12 | -5 | 1 | 21 | 47* | -6 | 1
Cc1c(C(=O)NC(Cc2ccccc2)c2nc3ccccc3[nH]2)cccc1[N+](=O)[O-] (centres undefined) | -1 | 0 | 11 | 11 | -11 | -1
OCCN(CCO)Cc1ccc(Br)cc1 | -2 | -2 | 19 | 63* | -11 | 1
COC(=O)c1ccccc1NC(=O)N1CCCC1 | 3 | 0 | 15 | 2 | -2 | 0
CC(=O)Nc1nn(C)c2nc3cc(C)ccc3cc12 | -2 | 0 | 10 | 71* | -4 | 2
CCNC(=S)N(CCc1ccccc1C)Cc1cc2cc(OC)c(OC)cc2[nH]c1=O | -3 | -1 | 3 | 57* | -4 | -1
CC1(c2ccc(OC(F)F)cc2)NC(=O)N(CC(=O)Nc2ccccc2)C1=O (centres undefined) | 0 | 0 | -91* | 3 | -1 | 1
SMILES | m5-HT2A agonist | Tb MetRS inh | AI-2 QS modul | AHR act | bovine MsrA act | MsrA inh
O=C(Nc1ccc(-c2csc(Nc3cccc(C(F)(F)F)c3)n2)cc1)c1ccccc1 | 6 | 0 | 27 | 78* | 0 | 1
Cc1ccc(Sc2ccc(/C=N/O)cc2[N+](=O)[O-])cc1 | -4 | 0 | -76* | 1 | -5 | 0
CCc1nnc(NC(=O)CN2CCN(Cc3ccc(C)cc3)CC2)s1 | 0 | -1 | 17 | -2 | -11 | 0
CCOC(=O)N1CCN(C(=S)NC(=O)/C=C/c2ccc(C)cc2)CC1 | 6 | 0 | 22 | -4 | -6 | 1
Cc1occc1C(=O)N/N=C/c1ccc2c(c1)OCO2 | -4 | -3 | 5 | 40 | -3 | 3
COC(=O)C1=C(C)N(C)C(=NCC2CC2)NC1c1cccc(F)c1 (centres undefined) | x | x | x | x | x | 0
Cc1ccc(NC(=O)CN2CCN(C(=O)C3CC3)CC2)c(F)c1 | 3 | -1 | x | x | -10 | 1
O=C(COc1cc2oc(=O)c3c(c2cc1Cl)CCCC3)NCC1CCC(C(=O)O)CC1 (centres undefined) | 0 | 0 | 3 | -7 | -1 | 1
O=C(NCCN1CCC(n2c(=O)[nH]c3ccccc32)CC1)c1cccnc1Cl | -9 | -1 | x | x | -2 | 0
Cc1ccc(CN2C(=O)C(C)Nc3ncnc(N4CCN(c5ccccn5)CC4)c32)cc1 (centres undefined) | -26 | 0 | 6 | 60* | -7 | 2
C#CCNC(=O)C[C@H]1C[C@@]2(C(=O)OC)C(=C[C@H](C3CCCC3)O[C@@H]2C)N(Cc2ccccc2)C1=O | x | x | x | x | x | 0
Cc1cc2nc(-c3ccc(Cl)cc3)c(CC(C)(C)C)n2c(C)c1Br | -1 | 0 | x | x | -2 | 0
CC(=O)n1nc(-c2ccccc2)cc1-c1ccccc1 | -3 | 0 | 9 | 58* | -3 | 2
COC(=O)c1cccc(NC(=O)CN2CCOCC2)c1 | -2 | 0 | 18 | 2 | -3 | 1
COC(=O)C1=C(C)N(C)C(=NCc2ccccc2C(F)(F)F)NC1CCc1ccccc1 (centres undefined) | x | x | x | x | x | -1
Cc1ccc(-c2csc3ncnc(NCCN4CCOCC4)c23)cc1 | -2 | -1 | -18 | 1 | -7 | 1
COC(=O)c1ccc(N2CCOCC2)c(NC(=O)c2cccnc2)c1 | 10 | -1 | 9 | 1 | 3 | 1
CCOC(=O)c1c(C)oc2cc(Br)c(OC(=O)N3CCOCC3)cc12 | 3 | 0 | u | 52* | 1 | 0
CC(=O)N(CCc1ccccc1C)Cc1cc2cc3c(cc2[nH]c1=O)OCO3 | 0 | 0 | 6 | 61* | -2 | 1
CCCOc1ccc(F)cc1-c1cc(C(=O)NCc2cccc(C(F)(F)F)c2)[nH]n1 | -6 | 0 | x | x | -1 | 0
CCCCNC1=CC(=O)C(=O)c2ccccc21 | 0 | 3 | 14 | 53* | 1 | -1
CCN=C1SC(CC(=O)NC2CCCCC2)C(=O)N1CC (centres undefined) | -5 | 0 | 5 | 0 | -1 | 1
Nc1nc(Sc2ccc([N+](=O)[O-])c3nonc23)c2[nH]cnc2n1 | 1 | 0 | x | x | -6 | 3
Clc1ccc2[nH]c3c(NCC4CCCO4)ncnc3c2c1 (centres undefined) | x | x | 25 | 76* | x | 1
CCN(c1cccc(C)c1)S(=O)(=O)c1cc2c3c(c1)CCN3C(=O)CC2 | 1 | 0 | -2 | -1 | -1 | 0
CC(C)CN(C(=O)C1COc2ccccc2O1)c1c(N)n(CC(C)C)c(=O)[nH]c1=O (centres undefined) | -3 | 0 | x | -1 | -3 | 0
Cc1ccc(-c2csc(N(CC3CCCO3)C(=O)c3ccco3)n2)cc1 (centres undefined) | 5 | -1 | 10 | 51* | -13 | 1

Screens: PubChem, several laboratories
